# Measurements as given in publication PMC7035113 (Nature, 2020).
# Square brackets hold non-standard residues; d marks the D form. Ends that are not written are not given here. Peptide text beside a SMILES is read from it. pT = C[C@@H](OP(=O)(O)O)[C@H](N)C(=O)O
# Target: T1, SA2-SCC1 (Homo sapiens, UniProt O60216+Q8N3U4)
# T1 sequence (Q8N3U4 80-1060): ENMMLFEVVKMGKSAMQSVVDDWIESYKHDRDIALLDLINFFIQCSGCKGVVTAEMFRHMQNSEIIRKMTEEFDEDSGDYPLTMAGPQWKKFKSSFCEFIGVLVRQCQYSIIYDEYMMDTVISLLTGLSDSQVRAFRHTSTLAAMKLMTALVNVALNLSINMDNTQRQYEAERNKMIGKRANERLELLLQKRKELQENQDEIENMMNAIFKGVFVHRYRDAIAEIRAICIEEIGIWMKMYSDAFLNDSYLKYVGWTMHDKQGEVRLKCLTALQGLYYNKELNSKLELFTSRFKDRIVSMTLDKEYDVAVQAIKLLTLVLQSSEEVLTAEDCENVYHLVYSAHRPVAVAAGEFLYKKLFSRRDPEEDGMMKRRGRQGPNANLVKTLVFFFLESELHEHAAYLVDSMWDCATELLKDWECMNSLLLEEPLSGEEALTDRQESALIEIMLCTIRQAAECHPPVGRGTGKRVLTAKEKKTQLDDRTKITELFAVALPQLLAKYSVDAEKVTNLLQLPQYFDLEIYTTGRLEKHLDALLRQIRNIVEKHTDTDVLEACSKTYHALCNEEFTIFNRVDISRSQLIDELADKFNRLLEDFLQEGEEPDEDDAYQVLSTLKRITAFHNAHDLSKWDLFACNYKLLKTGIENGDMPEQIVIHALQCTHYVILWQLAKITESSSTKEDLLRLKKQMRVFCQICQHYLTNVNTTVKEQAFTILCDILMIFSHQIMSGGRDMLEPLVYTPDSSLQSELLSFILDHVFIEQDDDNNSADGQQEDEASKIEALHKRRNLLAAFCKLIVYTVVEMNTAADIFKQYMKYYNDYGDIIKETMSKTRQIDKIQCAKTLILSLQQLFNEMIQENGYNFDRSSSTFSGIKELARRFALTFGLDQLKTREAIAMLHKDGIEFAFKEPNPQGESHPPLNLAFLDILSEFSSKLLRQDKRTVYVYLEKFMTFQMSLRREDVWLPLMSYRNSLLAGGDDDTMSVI
# T1 sequence (O60216 281-420): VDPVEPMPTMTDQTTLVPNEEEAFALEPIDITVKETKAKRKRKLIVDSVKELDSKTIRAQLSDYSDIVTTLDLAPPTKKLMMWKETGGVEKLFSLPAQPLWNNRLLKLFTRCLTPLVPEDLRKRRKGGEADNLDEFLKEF
# Test: Isothermal titration calorimetry
# Details: ITC, 25°C, one site binding model
# Outline: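 Recombinant SA2-SCC1 from E. coli BL21(DE3), purified by Co2+ IMAC, MonoQ and Superdex 200. Protein and peptides were dialysed overnight at 4°C against 20 mM Tris pH 7.7, 150 mM NaCl, 0.5 mM TCEP. 50 μM SA2-SCC1 was placed in the cell and titrated with 500 μM peptide in 16 injections. Data were fitted to a one-site model; titrations were repeated three times.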
Compound,N (binding stoichiometry),TΔS [kcal/mol],ΔG [kcal/mol],ΔH [kcal/mol]
"CC(C)C[C@H](NC(=O)[C@H](CC(N)=O)NC(=O)[C@H](Cc1ccccc1)NC(=O)[C@H](CC(N)=O)NC(=O)[C@H](Cc1ccc(O)cc1)NC(=O)[C@H](C)NC(=O)[C@H](CC(=O)O)NC(=O)[C@H](CC(N)=O)NC(=O)[C@@H](N)CO)C(=O)N[C@@H](CCC(=O)O)C(=O)N[C@@H](CCC(=O)O)C(=O)NCC(=O)N[C@H](C(=O)N[C@@H](Cc1c[nH]cn1)C(=O)N[C@@H](CC(C)C)C(=O)N[C@H](C(=O)N1CCC[C@H]1C(=O)N[C@@H](Cc1ccccc1)C(=O)N[C@@H](CCCNC(=N)N)C(=O)O)[C@@H](C)OP(=O)(O)O)C(C)C [Shugoshin 331-349 (pT346), reference compound] (H-SNDAYNFNLEEGVHL[pT]PFR-OH; N-terminus and C-terminus assumed)",0.89,-12.30,-7.69,-20.00
DVKLEFFGFEDHETGGDEGGSGSSNYKIKYFGFDDLSESED [Wapl 423-463],0.62,-0.54,-6.11,-6.66
NYKIKYFGFDDLSESE [Wapl 447-462],1.00,-1.20,-5.60,-6.81
SNDAYNFNLEE [Shugoshin 331-341],0.83,-4.02,-6.64,-10.67
